Measurements: ChEMBL document CHEMBL1137012, “Structural optimization and biological evaluation of 2-substituted 5-hydroxyindole-3-carboxylates as potent inhibitors of human 5-lipoxygenase” (J Med Chem, 2009)
Calls of active or inactive are those of the source. The rule behind the calls is not given here.

Columns and labels:
Rattus norvegicus [1] = experiment: Antiinflammatory activity against lambda carrageenan-induced pleurisy in Wistar Han rat assessed as reduction in exudate volume at 10 mg/kg, ip administered 30 mins before carrageenan challenge measured after 4 hrs by trypan blue staining; format: functional; set-up: scale not given: the % may be the effect or the level left; settings: route intraperitoneal
How it was run: (§1)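 Male Wistar Han rats (220-230 g; n = 10 per group) received compound ip, or vehicle (DMSO 4%), 30 min before intrapleural λ-carrageenan under anaesthesia. After 4 h, exudate was collected and its volume measured. Leukocytes were counted by light microscopy after trypan blue staining. LTB4 was measured by EIA (ng/rat). Data are mean ± SE.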

Rattus norvegicus [2] = experiment: Antiinflammatory activity against lambda carrageenan-induced pleurisy in Wistar Han rat assessed as reduction in cellular infiltration at 10 mg/kg, ip administered 30 mins before carrageenan challenge measured after 4 hrs by trypan blue staining; format: functional; set-up: scale not given: the % may be the effect or the level left; settings: route intraperitoneal; how it was run: as §1
Rattus norvegicus [3] = experiment: Antiinflammatory activity against lambda carrageenan-induced pleurisy in Wistar Han rat assessed as reduction in LTB4 level at 10 mg/kg, ip administered 30 mins before carrageenan challenge measured after 4 hrs by EIA; format: functional; set-up: scale not given: the % may be the effect or the level left; settings: route intraperitoneal; how it was run: as §1
Neutrophil [4] = experiment: Inhibition of […]-induced translocation of 5-lipoxygenase from cytosol to perinuclear region in human neutrophils at 100 uM by Western blotblot; format: functional, cell-based
Rattus norvegicus [5] = experiment: Antiinflammatory activity against lambda carrageenan-induced pleurisy in Wistar Han rat assessed as reduction in inflammatory cell number at 4 mg/kg, ip administered 30 mins before carrageenan challenge measured after 4 hrs by trypan blue staining; format: functional; set-up: scale not given: the % may be the effect or the level left; settings: route intraperitoneal; how it was run: as §1
Rattus norvegicus [6] = experiment: Antiinflammatory activity against lambda carrageenan-induced pleurisy in Wistar Han rat assessed as reduction in LTB4 levels at 4 mg/kg, ip before carrageenan challenge measured after 4 hrs by EIA; format: functional; set-up: scale not given: the % may be the effect or the level left; settings: route intraperitoneal; how it was run: as §1
Rattus norvegicus [7] = experiment: Antiinflammatory activity against lambda carrageenan-induced pleurisy in Wistar Han rat assessed as reduction in exudate volume at 4 mg/kg, ip administered 30 mins before carrageenan challenge measured after 4 hrs by trypan blue staining; format: functional; set-up: scale not given: the % may be the effect or the level left; settings: route intraperitoneal; how it was run: as §1
Neutrophil [8] = experiment: Inhibition of […]-induced translocation of 5-lipoxygenase from cytosol to perinuclear region in human neutrophils at 0.1 uM to 10 uM by Western blot; format: functional, cell-based

CC(c1cc2ccccc2s1)N(O)C(N)=O (stereo not drawn) [ZILEUTON]
Activity (Rattus norvegicus [1]): 77%
Activity (Rattus norvegicus [2]): 41%
Activity (Rattus norvegicus [3]): 66%

CCOC(=O)c1c(Cc2cccc(Cl)c2)[nH]c2c1cc(O)c1ccccc12
Activity (Neutrophil [4]): inactive
Activity (Rattus norvegicus [5]): 40%
Activity (Rattus norvegicus [6]): 49%
Activity (Rattus norvegicus [7]): 77%

CC(C)c1ccc2c(c1)c(SC(C)(C)C)c(CC(C)(C)C(=O)O)n2Cc1ccc(Cl)cc1
Activity (Neutrophil [8]): inactive
